# According to ChEMBL document CHEMBL1687848, “In vitro effect of qnrA1, qnrB1, and qnrS1 genes on fluoroquinolone activity against isogenic Escherichia coli isolates with mutations in gyrA and parC” (2011):
# Experiments:
# Format in all cases: functional
# Escherichia coli [1] = experiment: Antibacterial activity against qnrS gene expressing Escherichia coli ATCC 25922 harboring GyrA S83L mutant and pBK-QnrS1 assessed as earliest time required to resistant colonies visible one step below mutant prevention concentration
# Escherichia coli [2] = experiment: Antibacterial activity against Escherichia coli ATCC 25922 expressing qnrB gene and pBK-QnrB1 by broth microdilution method
# Escherichia coli [3] = experiment: Antibacterial activity against Escherichia coli ATCC 25922 by broth microdilution method
# Escherichia coli [4] = experiment: Antibacterial activity against qnrA gene expressing Escherichia coli ATCC 25922 harboring ParC S80R mutant and pBK-QnrA1 by broth microdilution method
# Escherichia coli [5] = experiment: Antibacterial activity against Escherichia coli ATCC 25922 expressing qnrS gene and pBK-QnrS1 assessed as mutant prevention concentration
# Escherichia coli [6] = experiment: Antibacterial activity against Escherichia coli ATCC 25922 assessed as mutant prevention concentration
# Escherichia coli [7] = experiment: Antibacterial activity against Escherichia coli ATCC 25922 expressing qnrS gene and pBK-QnrS1 by broth microdilution method
# Escherichia coli [8] = experiment: Antibacterial activity against qnrS gene expressing Escherichia coli ATCC 25922 harboring ParC S80R mutant and pBK-QnrS1 by broth microdilution method
# Escherichia coli [9] = experiment: Antibacterial activity against Escherichia coli ATCC 25922 expressing qnrA gene and pBK-QnrA1 by broth microdilution method
# Escherichia coli [10] = experiment: Antibacterial activity against Escherichia coli ATCC 25922 harboring GyrA S83L mutant by broth microdilution method
# Escherichia coli [11] = experiment: Antibacterial activity against Escherichia coli ATCC 25922 expressing qnrS gene and pBK-QnrS1 assessed as earliest time required to resistant colonies visible one step below mutant prevention concentration
# Escherichia coli [12] = experiment: Antibacterial activity against qnrS gene expressing Escherichia coli ATCC 25922 harboring ParC S80R mutant, ParC S80R mutant and pBK-QnrS1 by broth microdilution method
# Escherichia coli [13] = experiment: Antibacterial activity against qnrB gene expressing Escherichia coli ATCC 25922 harboring GyrA S83L mutant and pBK-QnrB1 assessed as mutant prevention concentration
# Escherichia coli [14] = experiment: Antibacterial activity against qnrS gene expressing Escherichia coli ATCC 25922 harboring GyrA S83L mutant and pBK-QnrS1 by broth microdilution method
# Escherichia coli [15] = experiment: Antibacterial activity against Escherichia coli ATCC 25922 harboring GyrA S83L mutant assessed as mutant prevention concentration
# Escherichia coli [16] = experiment: Antibacterial activity against Escherichia coli ATCC 25922 expressing qnrB gene and pBK-QnrB1 assessed as mutant prevention concentration
# Escherichia coli [17] = experiment: Antibacterial activity against Escherichia coli ATCC 25922 expressing qnrA gene and pBK-QnrA1 assessed as mutant prevention concentration
# Escherichia coli [18] = experiment: Antibacterial activity against Escherichia coli ATCC 25922 harboring GyrA S83L mutant and ParC S80R mutant by broth microdilution method
# Escherichia coli [19] = experiment: Antibacterial activity against Escherichia coli ATCC 25922 expressing qnrB gene and pBK-QnrB1 assessed as earliest time required to resistant colonies visible one step below mutant prevention concentration
# Escherichia coli [20] = experiment: Antibacterial activity against qnrB gene expressing Escherichia coli ATCC 25922 harboring GyrA S83L mutant and pBK-QnrB1 assessed as earliest time required to resistant colonies visible one step below mutant prevention concentration
# Escherichia coli [21] = experiment: Antibacterial activity against qnrA gene expressing Escherichia coli ATCC 25922 harboring GyrA S83L mutant and pBK-QnrA1 assessed as earliest time required to resistant colonies visible one step below mutant prevention concentration
# Escherichia coli [22] = experiment: Antibacterial activity against qnrA gene expressing Escherichia coli ATCC 25922 harboring GyrA S83L mutant and pBK-QnrA1 assessed as mutant prevention concentration
# Escherichia coli [23] = experiment: Antibacterial activity against Escherichia coli ATCC 25922 harboring GyrA S83L mutant assessed as earliest time required to resistant colonies visible one step below mutant prevention concentration
# Escherichia coli [24] = experiment: Antibacterial activity against Escherichia coli ATCC 25922 assessed as earliest time required to resistant colonies visible one step below mutant prevention concentration
# Escherichia coli [25] = experiment: Antibacterial activity against qnrB gene expressing Escherichia coli ATCC 25922 harboring ParC S80R mutant, ParC S80R mutant and pBK-QnrB1 by broth microdilution method
# Escherichia coli [26] = experiment: Antibacterial activity against Escherichia coli ATCC 25922 expressing qnrA gene and pBK-QnrA1 assessed as earliest time required to resistant colonies visible one step below mutant prevention concentration
# Escherichia coli [27] = experiment: Antibacterial activity against qnrB gene expressing Escherichia coli ATCC 25922 harboring ParC S80R mutant and pBK-QnrB1 by broth microdilution method
# Escherichia coli [28] = experiment: Antibacterial activity against qnrA gene expressing Escherichia coli ATCC 25922 harboring ParC S80R mutant, ParC S80R mutant and pBK-QnrA1 by broth microdilution method
# Escherichia coli [29] = experiment: Antibacterial activity against qnrS gene expressing Escherichia coli ATCC 25922 harboring GyrA S83L mutant and pBK-QnrS1 assessed as mutant prevention concentration
# Escherichia coli [30] = experiment: Antibacterial activity against qnrB gene expressing Escherichia coli ATCC 25922 harboring GyrA S83L mutant and pBK-QnrB1 by broth microdilution method
# Escherichia coli [31] = experiment: Antibacterial activity against qnrA gene expressing Escherichia coli ATCC 25922 harboring GyrA S83L mutant and pBK-QnrA1 by broth microdilution method
# Escherichia coli [32] = experiment: Antibacterial activity against Escherichia coli ATCC 25922 harboring ParC S80R mutant by broth microdilution method
# Escherichia coli [33] = experiment: Antibacterial activity against qnrA gene expressing Escherichia coli ATCC 25922 harboring GyrA S83L mutant and pBK-QnrA1 assessed as resistant colonies recovered one step below mutant prevention concentration
# Summary of the method: (§1)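 Resistant colonies recovered from Mueller-Hinton plates one concentration step below the MPC for each fluoroquinolone were retested for MIC. Mutants taken from plated concentrations closest to the MPC had the QRDRs of gyrA and parC analysed.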
# Escherichia coli [34] = experiment: Antibacterial activity against Escherichia coli ATCC 25922 assessed as resistant colonies recovered one step below mutant prevention concentration; summary of the method: as §1
# Escherichia coli [35] = experiment: Antibacterial activity against Escherichia coli ATCC 25922 harboring GyrA S83L mutant assessed as resistant colonies recovered one step below mutant prevention concentration; summary of the method: as §1
# Escherichia coli [36] = experiment: Antibacterial activity against qnrS gene expressing Escherichia coli ATCC 25922 harboring GyrA S83L mutant and pBK-QnrS1 assessed as resistant colonies recovered one step below mutant prevention concentration; summary of the method: as §1
# Escherichia coli [37] = experiment: Antibacterial activity against qnrB gene expressing Escherichia coli ATCC 25922 harboring GyrA S83L mutant and pBK-QnrB1 assessed as resistant colonies recovered one step below mutant prevention concentration; summary of the method: as §1
# Escherichia coli [38] = experiment: Antibacterial activity against Escherichia coli ATCC 25922 expressing qnrA gene and pBK-QnrA1 assessed as resistant colonies recovered one step below mutant prevention concentration; summary of the method: as §1
# Escherichia coli [39] = experiment: Antibacterial activity against Escherichia coli ATCC 25922 expressing qnrB gene and pBK-QnrB1 assessed as resistant colonies recovered one step below mutant prevention concentration; summary of the method: as §1
# Escherichia coli [40] = experiment: Antibacterial activity against Escherichia coli ATCC 25922 expressing qnrS gene and pBK-QnrS1 assessed as resistant colonies recovered one step below mutant prevention concentration; summary of the method: as §1
smiles,measurement,setting,value
O=C(O)c1cn(C2CC2)c2cc(N3CCNCC3)c(F)cc2c1=O [CIPROFLOXACIN],Time,Escherichia coli [1],24 h
same,MBC,Escherichia coli [2],0.125 µg/mL
same,MBC,Escherichia coli [3],0.015 µg/mL
same,MBC,Escherichia coli [4],0.25 µg/mL
same,Activity,Escherichia coli [5],4 µg/mL
same,Activity,Escherichia coli [6],1 µg/mL
same,MBC,Escherichia coli [7],0.25 µg/mL
same,MBC,Escherichia coli [8],0.25 µg/mL
same,MBC,Escherichia coli [9],0.125 µg/mL
same,MBC,Escherichia coli [10],0.125 µg/mL
same,Time,Escherichia coli [11],24 h
same,MBC,Escherichia coli [12],4 µg/mL
same,Activity,Escherichia coli [13],8 µg/mL
same,MBC,Escherichia coli [14],1 µg/mL
same,Activity,Escherichia coli [15],4 µg/mL
same,Activity,Escherichia coli [16],2 µg/mL
same,Activity,Escherichia coli [17],8 µg/mL
same,MBC,Escherichia coli [18],2 µg/mL
same,Time,Escherichia coli [19],72 h
same,Time,Escherichia coli [20],24 h
same,Time,Escherichia coli [21],24 h
same,Activity,Escherichia coli [22],16 µg/mL
same,Time,Escherichia coli [23],24 h
same,Time,Escherichia coli [24],48 h
same,MBC,Escherichia coli [25],2 µg/mL
same,Time,Escherichia coli [26],48 h
same,MBC,Escherichia coli [27],0.25 µg/mL
same,MBC,Escherichia coli [28],4 µg/mL
same,Activity,Escherichia coli [29],8 µg/mL
same,MBC,Escherichia coli [30],0.5 µg/mL
same,MBC,Escherichia coli [31],0.5 µg/mL
same,MBC,Escherichia coli [32],0.004 µg/mL
C[C@H]1COc2c(N3CCN(C)CC3)c(F)cc3c(=O)c(C(=O)O)cn1c23.C[C@H]1COc2c(N3CCN(C)CC3)c(F)cc3c(=O)c(C(=O)O)cn1c23.O [LEVOFLOXACIN],Time,Escherichia coli [1],96 h
same,MBC,Escherichia coli [2],0.25 µg/mL
same,MBC,Escherichia coli [3],0.03 µg/mL
same,MBC,Escherichia coli [4],0.5 µg/mL
same,MIC,Escherichia coli [4],0.25 µg/mL
same,Activity,Escherichia coli [5],4 µg/mL
same,Activity,Escherichia coli [6],2 µg/mL
same,MBC,Escherichia coli [7],0.5 µg/mL
same,MIC,Escherichia coli [7],0.125 µg/mL
same,MBC,Escherichia coli [8],0.25 µg/mL
same,MIC,Escherichia coli [8],0.25 µg/mL
same,MBC,Escherichia coli [9],0.5 µg/mL
same,MBC,Escherichia coli [10],0.25 µg/mL
same,MIC,Escherichia coli [10],0.125 µg/mL
same,Time,Escherichia coli [11],24 h
same,MBC,Escherichia coli [12],4 µg/mL
same,MIC,Escherichia coli [12],4 µg/mL
same,Activity,Escherichia coli [13],16 µg/mL
same,MBC,Escherichia coli [14],2 µg/mL
same,Activity,Escherichia coli [15],4 µg/mL
same,MIC,Escherichia coli [33],2 µg/mL
same,Activity,Escherichia coli [16],4 µg/mL
same,Activity,Escherichia coli [17],8 µg/mL
same,MBC,Escherichia coli [18],0.25 µg/mL
same,MIC,Escherichia coli [18],0.25 µg/mL
same,Time,Escherichia coli [19],48 h
same,Time,Escherichia coli [20],72 h
same,Time,Escherichia coli [21],24 h
same,MIC,Escherichia coli [34],0.125 µg/mL
same,MIC,Escherichia coli [35],2 µg/mL
same,Activity,Escherichia coli [22],32 µg/mL
same,MIC,Escherichia coli [36],4 µg/mL
same,Time,Escherichia coli [23],24 h
same,Time,Escherichia coli [24],48 h
same,MBC,Escherichia coli [25],1 µg/mL
same,Time,Escherichia coli [26],24 h
same,MBC,Escherichia coli [27],0.5 µg/mL
same,MIC,Escherichia coli [27],0.25 µg/mL
same,MBC,Escherichia coli [28],4 µg/mL
same,MIC,Escherichia coli [28],2 µg/mL
same,Activity,Escherichia coli [29],16 µg/mL
same,MBC,Escherichia coli [30],0.5 µg/mL
same,MIC,Escherichia coli [30],0.25 µg/mL
same,MBC,Escherichia coli [31],0.5 µg/mL
same,MBC,Escherichia coli [32],0.008 µg/mL
COc1c(N2C[C@@H]3CCCN[C@@H]3C2)c(F)cc2c(=O)c(C(=O)O)cn(C3CC3)c12 [MOXIFLOXACIN],MIC,Escherichia coli [37],1 µg/mL
same,Time,Escherichia coli [1],24 h
same,MBC,Escherichia coli [2],1 µg/mL
same,MIC,Escherichia coli [2],0.25 µg/mL
same,MBC,Escherichia coli [3],0.015 µg/mL
same,MIC,Escherichia coli [3],0.008 µg/mL
same,MBC,Escherichia coli [4],0.5 µg/mL
same,MIC,Escherichia coli [4],0.5 µg/mL
same,Activity,Escherichia coli [5],4 µg/mL
same,Activity,Escherichia coli [6],2 µg/mL
same,MIC,Escherichia coli [38],0.5 µg/mL
same,MBC,Escherichia coli [7],0.25 µg/mL
same,MIC,Escherichia coli [7],0.25 µg/mL
same,MBC,Escherichia coli [8],0.5 µg/mL
same,MIC,Escherichia coli [8],0.25 µg/mL
same,MBC,Escherichia coli [9],0.5 µg/mL
same,MIC,Escherichia coli [9],0.25 µg/mL
same,MBC,Escherichia coli [10],0.125 µg/mL
same,Time,Escherichia coli [11],24 h
same,MBC,Escherichia coli [12],4 µg/mL
same,Activity,Escherichia coli [13],32 µg/mL
same,MBC,Escherichia coli [14],2 µg/mL
same,MIC,Escherichia coli [14],1 µg/mL
same,Activity,Escherichia coli [15],4 µg/mL
same,Activity,Escherichia coli [16],4 µg/mL
same,Activity,Escherichia coli [17],8 µg/mL
same,MBC,Escherichia coli [18],0.25 µg/mL
same,MIC,Escherichia coli [18],0.25 µg/mL
same,Time,Escherichia coli [19],24 h
same,Time,Escherichia coli [20],24 h
same,MIC,Escherichia coli [39],0.5 µg/mL
same,Time,Escherichia coli [21],24 h
same,MIC,Escherichia coli [35],1 µg/mL
same,Activity,Escherichia coli [22],16 µg/mL
same,MIC,Escherichia coli [36],1 µg/mL
same,Time,Escherichia coli [23],24 h
same,Time,Escherichia coli [24],48 h
same,MBC,Escherichia coli [25],2 µg/mL
same,MIC,Escherichia coli [25],1 µg/mL
same,Time,Escherichia coli [26],24 h
same,MBC,Escherichia coli [27],0.5 µg/mL
same,MIC,Escherichia coli [27],0.5 µg/mL
same,MBC,Escherichia coli [28],4 µg/mL
same,MIC,Escherichia coli [40],0.5 µg/mL
same,Activity,Escherichia coli [29],32 µg/mL
same,MBC,Escherichia coli [30],0.5 µg/mL
same,MIC,Escherichia coli [30],0.5 µg/mL
same,MBC,Escherichia coli [31],0.5 µg/mL
same,MIC,Escherichia coli [31],0.5 µg/mL
same,MBC,Escherichia coli [32],0.008 µg/mL
same,MIC,Escherichia coli [32],0.008 µg/mL
